Variants at the floor of the assay were thinned out.
B1: tRNA (parent)
chain: GUUCCGUUGGCGUAAUGGUAACGCGUCUCCCUCCUAAGGAGAAGACUGCGGGUUCGAGUCCCGUACGGAACG

Variants of: B1
Test: yeast fitness relative to wild type (ratio to wild type); higher = fitter; tRNA-Arg(CCU), competitive growth, 37 C, YPD
Method in brief: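 Changes in genotype frequencies gave Darwinian fitness relative to wild type. Frequencies were read by 100-nucleotide paired-end sequencing of gene amplicons before and after pooled Saccharomyces cerevisiae strains, carrying tRNA-Arg(CCU) gene variants at the native locus, were competed in YPD at 37°C for 24 hours in six replicates. A genotype was kept only with ≥ 100 starting reads, and estimates < 0.5 were set to 0.5.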

Going from GUUCCGUUGGCGUAAUGGUAACGCGUCUCCCUCCUAAGGAGAAGACUGCGGGUUCGAGUCCCGUACUGAUCG [G67U A70U] to GUUCCGUUGGCGUAAUGGUAACGCGUCUCCCUCCUAAGGAGAAGACUGCGGGUUCGAGUCCCGUACCGAUCG [G67C A70U], the yeast fitness falls from 0.933 to 0.904.

First: GUUCCGUUGGCGUAAUGGUAACGCGUCUCCCUCCUAAGGAGAAGACUGCGGGUUCGAGUCCCGUACGAUACG [G68A A69U]
Second: GUUCCGUUGGCGUAAUGGUAACGCGUCUCCCUCCUAAGGAGAAGACUGCGGGUUCGAGUCCCGUACGAGACG [G68A A69G]
The yeast fitness of the first is lower: 0.791 for the first, 0.827 for the second.

Compared with GUUCCGUUGGCGUAAUGGUAACGCGUCUCCCUCCUAAGGAGAAGACUGCGGGUUCGAGUCCCGUACGGGUCG [A69G A70U], GUUCCGUUGGCGUAAUGGUAACGCGUCUCCCUCCUAAGGAGAAGACUGCGGGUUCGAGUCCCGUACUGCACG [G67U A69C] is lower in yeast fitness: 0.99 for the first, 0.795 for the second.

First: GUUCCGUUGGCGUAAUGGUAACGCGUCUCCCUCCUAAGGAGAAGACUGCGGGUUCGAGUCCCGUACGGCCCG [A69C A70C]
Second: GUUCCGUUGGCGUAAUGGUAACGCGUCUCCCUCCUAAGGAGAAGACUGCGGGUUCGAGUCCCGUACGGCGCG [A69C A70G]
The yeast fitness of the first is lower: 0.982 for the first, 1.02 for the second.

Compared with GUUCCGUUGGCGUAAUGGUAACGCGUCUCCCUCCUAAGGAGAAGACUGCGGGUUCGAGUCCCGUACGGCUCG [A69C A70U], GUUCCGUUGGCGUAAUGGUAACGCGUCUCCCUCCUAAGGAGAAGACUGCGGGUUCGAGUCCCGUACGCGACG [G68C A69G] is lower in yeast fitness: 1.05 for the first, 0.945 for the second.

Going from GUUCCGUUGGCGUAAUGGUAACGCGUCUCCCUCCUAAGGAGAAGACUGCGGGUUCGAGUCCCGUACGCCACG [G68C A69C] to GUUCCGUUGGCGUAAUGGUAACGCGUCUCCCUCCUAAGGAGAAGACUGCGGGUUCGAGUCCCGUACGCUACG [G68C A69U], the yeast fitness falls from 0.786 to 0.711.

Compared with GUUCCGUUGGCGUAAUGGUAACGCGUCUCCCUCCUAAGGAGAAGACUGCGGGUUCGAGUCCCGUACGGUCCG [A69U A70C], GUUCCGUUGGCGUAAUGGUAACGCGUCUCCCUCCUAAGGAGAAGACUGCGGGUUCGAGUCCCGUACGAACCG [G68A A70C] is lower in yeast fitness: 1.04 for the first, 0.861 for the second.

First: GUUCCGUUGGCGUAAUGGUAACGCGUCUCCCUCCUAAGGAGAAGACUGCGGGUUCGAGUCCCGUACGAAUCG [G68A A70U]
Second: GUUCCGUUGGCGUAAUGGUAACGCGUCUCCCUCCUAAGGAGAAGACUGCGGGUUCGAGUCCCGUACGUAACG [G68U]
The yeast fitness of the first is higher: 1.21 for the first, 1.02 for the second.

Compared with GUUCCGUUGGCGUAAUGGUAACGCGUCUCCCUCCUAAGGAGAAGACUGCGGGUUCGAGUCCCGUACGAAACG [G68A], GUUCCGUUGGCGUAAUGGUAACGCGUCUCCCUCCUAAGGAGAAGACUGCGGGUUCGAGUCCCGUACGCAACG [G68C] is higher in yeast fitness: 0.963 for the first, 0.968 for the second.

Compared with GUUCCGUUGGCGUAAUGGUAACGCGUCUCCCUCCUAAGGAGAAGACUGCGGGUUCGAGUCCCGUACGUGACG [G68U A69G], GUUCCGUUGGCGUAAUGGUAACGCGUCUCCCUCCUAAGGAGAAGACUGCGGGUUCGAGUCCCGUACGCACCG [G68C A70C] is lower in yeast fitness: 0.998 for the first, 0.837 for the second.

Compared with GUUCCGUUGGCGUAAUGGUAACGCGUCUCCCUCCUAAGGAGAAGACUGCGGGUUCGAGUCCCGUACGGAGCG [A70G], GUUCCGUUGGCGUAAUGGUAACGCGUCUCCCUCCUAAGGAGAAGACUGCGGGUUCGAGUCCCGUACGGACCG [A70C] is higher in yeast fitness: 0.999 for the first, 1.04 for the second.

Work on GUUCCGUUGGCGUAAUGGUAACGCGUCUCCCUCCUAAGGAGAAGACUGCGGGUUCGAGUCCCGUACGGAUCG [A70U] yielded a yeast fitness of 1.02.
